High-throughput results from PubChem.
In the library only some 3.1% were active in any assay of this set; here they are far more common.
HSF1 inhib: HSF1 inhibition; NIH3T3-HGL HSE-luciferase, MG132-induced, luminescence 8 h; stronger effect = lower value; AID 2098; activity change, negative = inhibition, % at 7.5 µM (by protocol); 300,000 tested, 0.77% active;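 active = more than half of replicate wells show activity change below -50%, luminescence cut by over half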;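 note: luciferase reports HSF-1 transcriptional activity via heat shock element; 0% = median of DMSO wells and -100% = zero luminescence signal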
HSF1 activator: increases HSF-1 driven luciferase reporter signal; NIH3T3-HGL HSF-1 luciferase reporter, MG132, 8 h; 100% = twice DMSO control signal; activation, % at 9 µM; 300,000 tested, 1.7% active;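 active = mean replicate activation of at least 50% with a set share of replicates each reaching 50%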;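 note: 0% = median of the neutral control wells and 100% = twice that signal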
HKDC1 inh: inhibitors of human hexokinase HKDC1; Q2TB90; recombinant HKDC1, G6PDH/diaphorase resazurin coupled fluorescence; inhibition, % at 20 µM; 340,000 tested, 0.16% active; AID 493160;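 active = inhibition above about 35% when tested at 20 µM, limit read from the data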;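 note: plate controls were DMSO wells with enzyme for no effect and DMSO wells lacking enzyme for full effect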
Target sequence (Q2TB90 whole entry, looked up): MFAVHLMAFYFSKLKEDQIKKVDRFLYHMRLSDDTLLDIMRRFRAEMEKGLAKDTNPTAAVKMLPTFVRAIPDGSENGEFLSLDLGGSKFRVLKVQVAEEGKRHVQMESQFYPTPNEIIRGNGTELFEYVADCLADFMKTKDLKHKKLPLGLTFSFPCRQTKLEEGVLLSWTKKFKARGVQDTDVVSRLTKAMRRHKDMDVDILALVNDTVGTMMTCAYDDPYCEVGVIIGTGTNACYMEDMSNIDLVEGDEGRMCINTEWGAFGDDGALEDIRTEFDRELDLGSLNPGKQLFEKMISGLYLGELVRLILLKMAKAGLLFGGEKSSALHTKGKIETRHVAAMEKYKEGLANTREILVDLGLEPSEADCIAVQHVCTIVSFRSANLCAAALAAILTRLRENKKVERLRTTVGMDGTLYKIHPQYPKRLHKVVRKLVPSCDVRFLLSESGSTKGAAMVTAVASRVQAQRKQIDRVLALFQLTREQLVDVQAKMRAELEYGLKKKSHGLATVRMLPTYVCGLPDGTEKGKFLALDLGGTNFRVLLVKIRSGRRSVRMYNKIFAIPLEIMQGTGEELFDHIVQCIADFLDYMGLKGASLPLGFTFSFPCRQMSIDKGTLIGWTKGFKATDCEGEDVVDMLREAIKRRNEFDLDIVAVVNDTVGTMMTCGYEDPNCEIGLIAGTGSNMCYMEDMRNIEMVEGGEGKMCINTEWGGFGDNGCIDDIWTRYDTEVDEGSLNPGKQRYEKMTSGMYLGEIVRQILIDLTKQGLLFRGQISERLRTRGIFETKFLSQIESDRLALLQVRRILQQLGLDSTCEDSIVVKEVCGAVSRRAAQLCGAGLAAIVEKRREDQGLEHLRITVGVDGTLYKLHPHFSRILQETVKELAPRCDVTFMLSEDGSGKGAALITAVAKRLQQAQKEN
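Assay system – recombinant HKDC1 (HK5) hexokinase enzyme, produced in-house · Input – HKDC1 at 5 µg/mL · Reagent – glucose plus 1 mM ATP as hexokinase substrates · Timing – 90 min reaction incubation at room temperature, dark · Measured by – G6PDH/diaphorase-coupled fluorescence, 1 mM NADP, 100 µM resazurin, 525/613 nm · Benchmarks – DMSO-enzyme wells negative, buffer-substituted wells positive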
Hsp70 activator: Hsp70 transcriptional activation, primary screen. HeLa Hsp70 promoter luciferase reporter, luminescence; scaled: vehicle 0, proteasome-inhibitor control 100%. activation, % at 10 µM. 200,000 tested, 0.04% active;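 active = activation above the mean across all tested compounds plus 3 SD, cutoff set per campaign, cut at about 5.5% in these data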;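 note: 100% = MG132 at 30 µM as the positive control and 0% = DMSO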
Tb hexokinase: T. brucei hexokinase 1 inhibition; recombinant TbHK1, G6PDH-coupled NADH A340; AID 1430; inhibition, % at 10 µM; 220,000 tested, 0.11% active;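 active = inhibition of 50% or more in the single-dose primary screen; inactive = inhibition below 50%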
HSP90 inh: HSP90 refolding inhibition in rabbit reticulocyte lysate; 290,000 tested, 0.91% active; luciferase refolding luminescence, 3 h; inhibition, % at 5.6 µM;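 active = inhibition above the screen-wide mean plus 3 SD, computed separately per campaign, cut at about 16% in these data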;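 note: 0% = DMSO wells and 100% = 60 µM geldanamycin wells; inhibitors lower the luminescence because luciferase stays unfolded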
HKDC1 act conf2: HKDC1 (human) activation, single-dose confirmed. recombinant HKDC1, G6PDH/diaphorase resazurin fluorescence; stronger effect = lower value. AID 504708. shares compounds with HKDC1 inh. inhibition, % at 20 µM. 740 tested, 14% active;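 active = inhibition at or below a set negative limit, negative inhibition meaning the enzyme was activated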
Numbers without * were called inactive; nt = no result given.

SMILES | HSF1 inhib | HSF1 activator | HKDC1 inh | Hsp70 activator | Tb hexokinase | HSP90 inh | HKDC1 act conf2
COC(=O)c1ccc(NC(=O)c2ccc(F)cc2)o1 | 0 | 0 | -5 | 0 | -9 | 1 | nt
Cc1cc(C)n(C(C)CC(=O)Nc2ccc3c(c2)OCO3)n1 (configuration not stated) | 4 | 4 | -7 | nt | nt | -5 | nt
CCN1CCN(S(=O)(=O)c2ccc(Cl)c(C(=O)NCc3nc4ccccc4[nH]3)c2)CC1 | nt | nt | -1 | nt | nt | nt | nt
CCOc1ccc(/C=C2/SC(=S)N(CCC(=O)Nc3ccc(C(=O)O)cc3)C2=O)cc1 | -1 | 4 | 43* | nt | nt | 0 | -42*
COc1ccc(CCNC(=O)CCC(=O)NC2CCCC(C)C2C)cc1OC (configuration not stated) | -7 | -11 | 2 | nt | nt | 2 | nt
Cc1ccc(C)c(OCCC(=O)N2CCN(S(=O)(=O)c3ccc([N+](=O)[O-])cc3)CC2)c1 | nt | nt | -1 | nt | nt | nt | nt
Cc1cc(=O)nc2c3ccccc3n(C(C)C(=O)NCCN3CCOCC3)n12 (configuration not stated) | -8 | -10 | 1 | nt | nt | -2 | nt
C[n+]1c(-c2ccccc2)cc2c(=Cc3ccc([N+](=O)[O-])cc3)c3ccccc3n21 | nt | nt | 36* | nt | nt | nt | 6
Cc1ccc(C(=O)NCC(=O)NCCCc2ccccc2)cc1 | -6 | -1 | -7 | nt | nt | -1 | nt
CCOC(=O)c1ccc(NS(=O)(=O)c2ccc3c(c2)NC(=O)CCS3)cc1 | -5 | 1 | -3 | nt | nt | 0 | nt
CC(=O)c1cccc(NC(=O)COc2ccccc2C(=O)c2cc(C#N)c(=O)n(C3CCCCC3)c2)c1 | -3 | -15 | -8 | 0 | -4 | 3 | nt
CCOc1ccc(CN(C)C(=O)[C@H](C)NC(=O)c2ccco2)cc1OC | 3 | 4 | -4 | nt | nt | -4 | nt
Cc1cc(SCC(=O)c2cccc([N+](=O)[O-])c2)nc(=O)[nH]1 | 5 | 6 | -54 | nt | nt | 2 | 6
CC(=O)N1CCCc2cc(S(=O)(=O)NC(C(=O)NC3CCCCC3)C(C)C)ccc21 (configuration not stated) | 9 | 34 | 6 | 0 | -1 | 1 | nt
CN(CC(=O)NCCc1ccccc1)Cc1ccco1 | 6 | 20 | -2 | nt | nt | -4 | nt
CCN1CCN(c2ccc(N3CCN(S(=O)(=O)c4cc([N+](=O)[O-])ccc4C)CC3)nn2)CC1 | -2 | -7 | -12 | nt | nt | nt | nt
CCCCn1c(N)c(N(CC(C)C)C(=O)C2CC(=O)N(c3ccc(CC)cc3)C2)c(=O)[nH]c1=O (configuration not stated) | 1 | 9 | -6 | nt | nt | nt | nt
COC(=O)Nc1ccc2c(c1)N(C(=O)CCN(C)C)c1ccccc1CC2 | 5 | 34 | -1 | nt | nt | -2 | nt
Cc1ccc2sc(N3CCN(CCNC(=O)c4ccco4)CC3)nc2c1C | 0 | 4 | 2 | nt | nt | nt | nt
CC1CN(C(=O)c2ccc(-c3cccc(C(F)(F)F)c3)o2)CC(C)O1 (configuration not stated) | 4 | 14 | -3 | nt | nt | nt | nt
CCOC(=O)Cn1nc(NC(=O)COc2ccc(F)cc2)cc1C | -8 | 2 | -8 | nt | nt | -5 | nt
O=C(CCl)N1CCN2C(=O)c3ccccc3C12c1ccc(Cl)cc1 (configuration not stated) | 45 | 76* | 32 | 0 | 1 | -1 | 8
Cc1nnc(NC(=O)c2cc3ccccc3o2)s1 | 11 | 11 | -1 | nt | nt | -4 | nt
Cc1ccc(SC2=C(Sc3ccc(C)cc3)C(=O)c3ccccc3C2=O)cc1 | 15 | 13 | 66* | nt | -6 | 7 | 69
Cc1ccc(/C=N\NC(=O)c2ccc3c(c2)OCO3)o1 | 8 | 37 | -4 | nt | nt | 1 | nt
SMILES | HSF1 inhib | HSF1 activator | HKDC1 inh | Hsp70 activator | Tb hexokinase | HSP90 inh | HKDC1 act conf2
COc1cc(NS(=O)(=O)c2ccc(NC(=S)Nc3ccccc3)cc2)nc(OC)n1 | -2 | -8 | 1 | nt | nt | 1 | nt
O=[N+]([O-])c1cc(Oc2cccnc2)cc([N+](=O)[O-])c1 | 8 | -1 | 2 | -1 | -2 | 3 | nt
O=C(NNc1c([N+](=O)[O-])cc(C(F)(F)F)cc1[N+](=O)[O-])c1ccco1 | -6 | -6 | 1 | nt | nt | -4 | nt
COc1ccc(S(=O)(=O)/N=C2\C=C(Nc3ccc(O)cc3)C(=O)c3ccccc32)cc1 | -94* | -95 | 42* | nt | nt | 96* | 27
CN(C)c1ccc(C=c2c3cc(O)ccc3n3c2cc(-c2ccccc2)[n+]3C)cc1 | nt | nt | 56* | nt | nt | nt | 30
COc1cccc(NC(=O)Cn2c3ccc(F)cc3c3nc4n(c(=O)c32)CCCS4)c1 | -28 | -44 | 5 | nt | nt | -2 | nt
CC(OC(=O)CN1C(=O)NC2(CCCC2)C1=O)C(=O)Nc1cccc(Cl)c1 (configuration not stated) | -8 | -13 | -8 | nt | nt | 2 | nt
CC1=NOC(=O)/C1=C\c1ccc(-c2cccc(Cl)c2)o1 | 10 | 6 | 38* | 0 | 16 | 3 | 3
C#CCOCCOCCOCCNc1nc(N2CCN(C(=O)[C@H](Cc3ccc(O)cc3)n3cc([C@@H](N)C(C)CC)nn3)CC2)nc(N2CCN(C(=O)[C@H](Cc3cc4ccccc4[nH]3)n3cc([C@@H](N)C(C)CC)nn3)CC2)n1 (some centres not stated) | -7 | 0 | 5 | 0 | -4 | 11 | nt
COc1ccc(N(C(=O)CCl)C(C(=O)NCCc2ccccc2)c2cccs2)cc1Cl (configuration not stated) | 14 | 18 | 32 | 0 | -1 | 1 | 21
COc1cccc(C2/C(=C(/O)c3cnn(-c4ccccc4)c3C)C(=O)C(=O)N2CCN(C)C)c1 (configuration not stated) | -5 | -7 | 7 | 0 | -32 | 7 | nt
CC(=NNC(=S)N1CC2CCC(CC2)C1)c1cnccn1 | -44 | -44 | -47 | nt | nt | nt | -31
COC1=CC(=O)C(C2CC(=O)c3c(O)cc(O)cc3O2)=CC1=O (configuration not stated) | 0 | 0 | 60* | nt | nt | nt | 40
CCCc1nc2oc3c(NCCOCCO)ncnc3c2c2c1COC(C)(C)C2 | -4 | 3 | 39* | 0 | -4 | 4 | 42
Cc1ccc(/C=C/C(=O)c2ccc([N+](=O)[O-])o2)cc1 | 32 | 29 | 46* | nt | nt | nt | 19
Cc1ccc(S(=O)(=O)Nc2ccc(O)c3ccccc23)c(C)c1 | 7 | 19 | 52* | nt | nt | 1 | 25
O=C1NC(=S)S/C1=C/c1ccc(N2CCOCC2)o1 | 7 | 2 | -3 | 0 | -15 | 0 | nt
COc1cc2[nH]c(C(=O)Nc3ccc4c(c3)OCCO4)cc2c(OC)c1OC | -34 | -37 | -1 | nt | nt | 7 | nt
Nc1ncnc2c1ncn2[C@@H]1O[C@H](CO)[C@@H](O)[C@H]1O | -6 | 4 | 1 | 0 | 5 | -1 | nt
COc1ccc(CN2C(=O)c3cccnc3C2O)cc1 (configuration not stated) | -9 | -14 | 41* | 0 | 2 | 6 | 36
COc1ccc(OC)c2[nH]c(=O)c(CCNC(=O)c3cc4ccccc4o3)cc12 | -6 | -9 | 38* | 0 | -2 | 1 | 60
Cc1cc(C)c2cc(C)c3nnc(SCC(=O)NCc4ccc5c(c4)OCO5)n3c2c1 | -3 | -13 | 32 | 0 | -12 | -2 | 31
Cc1nc(COC(=O)c2cc(O)c3ccccc3c2O)cs1 | 1 | 1 | 60* | 0 | 2 | 2 | 39
CC(=O)c1ccc2c(c1)C1C=CCC1C(C(=O)O)N2 (configuration not stated) | nt | nt | 34 | 0 | 1 | 2 | 36
